Screens deposited in PubChem by several laboratories.
Sampled rows, rich in hits. Any-hit rate of the full collection: about 4.1%.
KCC2 mod: KCC2 cotransporter modulators, thallium flux, primary screen, cell-based, HEK293 KCC2, FluoZin-2 fluorescence, MLSMR; Solute carrier family 12 member 5 (Homo sapiens), Q9H2X9; hit rate 2.2% among 190,000; KCC2 cells, thallium flux FluoZin-2 fluorescence; B-score of Tl+ flux slope (higher = more flux/activation; lower = inhibition) at 10 µM;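 active means thallium flux slope and its plate-corrected score both differing from the plate sample mean at a set confidence after two filtering rounds, in either direction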;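 further: slope of fluorescence scaled to starting intensity during 10 to 20 s after thallium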
KCNK3 block: human KCNK3 channel inhibitors, primary screen, CHO cells, FluxOR thallium flux, B-score; Potassium channel subfamily K member 3 (Homo sapiens), O14649; FluxOR fluorescence; hits give low values; B-score at 10 µM; hit rate 0.84% among 340,000; AID 602410, 2012;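 active means B-score under library mean minus 4 SD, starting fluorescence ratio at most library mean plus 5 SD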;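 further: more negative B-score means stronger inhibition of thallium flux through KCNK3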
Target sequence (O14649 whole entry, looked up): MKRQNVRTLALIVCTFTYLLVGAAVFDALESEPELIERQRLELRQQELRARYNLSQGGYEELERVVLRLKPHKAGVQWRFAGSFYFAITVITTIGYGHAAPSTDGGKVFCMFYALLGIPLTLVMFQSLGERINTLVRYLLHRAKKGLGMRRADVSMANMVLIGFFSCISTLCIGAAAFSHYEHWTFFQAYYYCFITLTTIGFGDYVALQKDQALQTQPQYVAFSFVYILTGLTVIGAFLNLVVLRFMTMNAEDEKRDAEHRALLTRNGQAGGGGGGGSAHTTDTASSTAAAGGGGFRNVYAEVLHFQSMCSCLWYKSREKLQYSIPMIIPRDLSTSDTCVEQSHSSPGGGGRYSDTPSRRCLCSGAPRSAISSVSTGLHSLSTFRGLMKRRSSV
hERG rescue: hERG rescue from dofetilide block, primary screen, cell-based, CHO-hERG, FluxOR thallium flux, dofetilide IC70. activation (rescue from dofetilide block), less the hit threshold, % at 10 µM. dofetilide IC70 present. hit rate 0.51% among 310,000. Voltage-gated inwardly rectifying potassium channel KCNH2 (Homo sapiens), Q12809. AID 1511, 2009;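 active means activation above the mean of controls blocked by dofetilide plus 5 SD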;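 further: thallium influx through hERG after potassium depolarization seen as dye fluorescence rise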
KCNQ1 block: inhibitors of human KCNQ1 channel, primary screen, cell-based, thallium flux, high-throughput; AID 2642, 2010; Potassium voltage-gated channel subfamily KQT member 1 (Homo sapiens), P51787; hit rate 1.3% among 310,000; CHO-K1 KCNQ1, FluxOR thallium flux fluorescence; hits give high values; B-score at 10 µM;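 active means compounds whose thallium flux B-score, printed positive for inhibition, exceeds three library SD while starting fluorescence stays within three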;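 further: channel opened by potassium depolarization with thallium stimulus after 20 min compound exposure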
KCNQ1 pot: potentiators or activators of KCNQ1 channel, primary screen, cell-based, thallium flux, high-throughput; AID 2648, 2010; CHO-K1 KCNQ1, thallium flux FluxOR fluorescence; hits give high values; hit rate 0.35% among 310,000; B-score at 10 µM;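 active means fluorescence ratio B-score, a plate-corrected score, at least three library SD, with initial intensity B-score within 5 SD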
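System: CHO-K1 cells stably expressing KCNQ1 / Medium: assay buffer for compound exposure, DMSO matched across wells / Reagent: thallium- and potassium-containing depolarizing buffer / Compound: one concentration, matched DMSO / Incubation: 20 min compound pretreatment at room temperature / Measured by: kinetic FluxOR fluorescence, 10 s baseline plus 110 s post-stimulus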
KCNK9 inh: KCNK9 potassium channel inhibitors, primary screen, HEK293 cells, thallium flux | Potassium channel subfamily K member 9 (Homo sapiens), Q9NPC2 | FluxOR thallium flux fluorescence; hits give low values | B-score at 10 µM | hit rate 1.2% among 310,000;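 active means ratio B-score over 3 SD below the library mean, with starting fluorescence within 5 SD of its mean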;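 further: negative B-score means less thallium flux so channel inhibition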
KCNK3 inh conf: retest of human KCNK3 channel inhibitors, confirmation, CHO cells, FluxOR thallium flux, triplicate; shares compounds with KCNK3 block; FluxOR fluorescence; 0% buffer, 100% carvedilol maximal block; ratio percent of control, % at 10 µM; hit rate 99% among 2,400; AID 651638, 2012;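 active means ratio percent of control, averaged over triplicates, above buffer control mean plus 5 SD, cut at about 64% in these data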;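 further: ratio is the fluorescence rise from min to max over baseline after thallium stimulus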
KCNK3 uninduced: thallium flux inhibition in non-induced cells, primary screen, counter-screen for KCNK3 inhibitor project, cell-based, non-induced KCNK3 line, FluxOR thallium, triplicate | shares compounds with KCNK3 block | non-induced KCNK3 parental cells; hits give low values | thallium flux ratio (lower = more inhibition) at 10 µM | hit rate 40% among 2,400;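 active means thallium flux ratio, averaged over three wells, more than 5 SD below the buffer control mean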;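 further: host cells are CHO cells without KCNK3 induction; ratio is peak minus trough fluorescence over baseline then normalized to buffer controls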
* marks the source's active call; other numbers are inactive results; i = inactive; x = no result shown.

SMILES	KCC2 mod	KCNK3 block	hERG rescue	KCNQ1 block	KCNQ1 pot	KCNK9 inh	KCNK3 inh conf	KCNK3 uninduced
N#C/C(=C\c1ccc(O)cc1)c1nc2ccccc2o1	-1.15	-11.1*	-18.2	i	i	i	130.0*	0.123*
CCOC(=O)C1=C(c2ccccc2)NC(SCC(=O)Nc2cccc(C)c2)=C(C#N)C1c1ccco1 (stereo not drawn)	-0.358	-8.72*	-7.0	i	i	-6.67*	113.3*	i
CCCCC(=O)Nc1cccc(-c2nnc(-c3ccccc3)o2)c1	-1.76	i	-24.8	i	i	-6.65*	123.3*	i
O=C(CC(c1ccccc1)c1ccccc1)Nc1ccc(Cl)cn1	-0.0282	-8.9*	-4.3	i	i	i	108.7*	i
O=C(COC(=O)c1nc(Cl)ccc1Cl)Nc1ccccc1OC(F)F	0.191	-9.64*	-10.9	i	i	i	104.7*	i
COc1ccc(Cl)cc1NC(=S)Nc1cccc(C)c1	2.35	-9.38*	-5.2	i	i	i	105.0*	i
C=CCOn1c(=O)c(-c2ccc(OC)cc2)[n+]([O-])c2ccccc21	x	i	-7.0	i	i	i	x	x
COc1ccc(C(=O)CC2(C(=O)O)CCCCC2)cc1	x	i	-6.1	i	i	i	x	x
Cc1cccn2c(NCc3ccc4c(c3)OCO4)c(-c3ccc(O)cc3)nc12	0.209	i	-5.3	i	i	i	x	x
CCOc1ccc(CN2CCNC(=O)C2CC(=O)NC2CCOCC2)cc1 (stereo not drawn)	x	i	-9.5	i	i	i	x	x
Cc1nc(N2CCN(c3ccccn3)CC2)c2c(C)c(C(=O)N3CCN(c4cccc(Cl)c4)CC3)sc2n1	x	-9.36*	-25.0	i	i	i	97.3*	i
O=C(COc1cccc(C(F)(F)F)c1)N1CCN(c2ccc(O)cc2)CC1	-1.17	i	-13.9	i	i	i	x	x
CCOc1ccc(OCCC(=O)N(CCOC)c2c(N)n(Cc3ccccc3)c(=O)[nH]c2=O)cc1	x	i	x	x	x	x	x	x
CC(=O)C1=NN(c2ccc(Cl)cc2)C(c2ccc3c(c2)OCO3)N(C(C)=O)N1C (stereo not drawn)	-0.848	-8.83*	-6.6	i	i	i	95.3*	0.152*
O=C(C1CCCN(S(=O)(=O)c2cccc3nsnc23)C1)N1CC=C(c2ccccc2)CC1 (stereo not drawn)	-2.87	-15.4*	x	x	x	x	115.3*	i
CCOC(=O)c1sc2nc(CC(=O)OC)nc(N(C)CCc3ccccn3)c2c1C	-0.755	-10.2*	-10.3	i	i	i	109.0*	i
CN(C(=O)COn1nnc2ccc(S(=O)(=O)N3CCOCC3)cc21)c1ccccc1	x	i	-16.5	i	i	i	x	x
CSc1ccccc1NC(=O)CN(C)C(=O)C1CC(=O)N(C(C)c2ccccc2)C1 (stereo not drawn)	x	i	x	x	x	x	x	x
CN(C)CCn1c(SCc2ccccc2C#N)nc2c(sc3ccccc32)c1=O	x	-10.1*	-19.4	i	i	i	106.7*	0.157*
CCCCCC(=O)Nc1nc(C)c(-c2csc(Nc3cc(Cl)ccc3OC)n2)s1	0.86	i	-9.3	i	i	i	x	x
COc1ccc(C2Nc3ccccc3C(=O)N2c2ccc(C)cc2)cc1Cn1nnc2ccccc21 (stereo not drawn)	x	-8.8*	-12.4	i	i	i	111.0*	0.156*
CCOC(=O)N1CCN(C(=O)c2cc(COc3ccc4ncccc4c3)on2)CC1	-0.711	i	-16.3	i	i	i	x	x
CC(C)CCCN1C(N(C)C)=NC[C@@H]1Cc1ccccc1	x	i	x	x	x	x	x	x
NS(=O)(=O)c1cccc(NC(=O)CCSc2ccccc2Cl)c1	-1.25	i	-8.6	i	i	i	x	x
C=CCNc1nc2c(c(=O)[nH]c(=O)n2C)n1CCCc1ccccc1	x	i	-5.8	i	i	i	x	x
SMILES	KCC2 mod	KCNK3 block	hERG rescue	KCNQ1 block	KCNQ1 pot	KCNK9 inh	KCNK3 inh conf	KCNK3 uninduced
CCN(CC)c1nc2c(c(=O)[nH]c(=O)n2C)n1CCCc1ccccc1	x	i	-1.1	i	i	i	x	x
CN(C(=O)c1ccccn1)c1nnc(-c2cnccn2)s1	x	i	-8.1	i	i	i	x	x
O=C(NC(=S)N1CCN(Cc2ccccc2)CC1)c1cccnc1	-0.226	i	-5.1	i	i	i	x	x
CCOC(=O)c1c(NC(=O)Cn2c(C)nc3ccccc32)sc2c1CCC2	0.559	-9.36*	-16.9	i	i	i	102.0*	i
O=C(NC(=S)Nc1ccc(N2CCOCC2)cc1)c1ccccc1	x	i	-11.9	i	i	i	x	x
CCOC(=O)C1CCCN(C(=O)c2cc(-c3ccc(C)cc3)nc3ccccc23)C1 (stereo not drawn)	-1.72	-9.71*	-30.8	i	i	i	107.7*	i
CCc1ccc(NC(=O)c2sc3nc(C)nc(N4CCN(c5ccccn5)CC4)c3c2C)cc1	x	-12.3*	-15.0	6*	i	i	139.0*	0.11*
COc1ccc(CCNC(=S)Nc2ccc(C(C)C)cc2)cc1	-0.242	i	-8.6	i	i	i	x	x
Cc1onc(-c2ccccc2)c1-c1nnc(CN2CCN(S(=O)(=O)c3ccccc3)CC2)o1	x	i	x	x	x	x	x	x
COC(=O)C(Cc1csc2ccc(Cl)cc12)NC(=O)c1ccc(Cl)cc1 (stereo not drawn)	-0.925	-10.4*	4.0	i	i	i	140.3*	0.145*
